The structures appear in SMILES notation. pIC50: −log10 of the molar value. Values after ≈ are worked out from the molar mass of the structure shown. A value given as a limit tells only on which side of the number the result lay.

One experiment deals with Trichophyton rubrum. Put plainly: Antimicrobial activity against Trichophyton rubrum after 4 days by microdilution method. The format is functional. The note with it: 96 h. (In general: In broth dilution the organism is exposed to a series of concentrations in liquid medium.)
A short description of experiment [1]: Cytotoxicity against human HepG2 cells assessed as cell growth inhibition after 48 hrs by MTT assay. The note with it: HepG2, 48 h. The format is functional, cell-based. Put shortly:
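HepG2 cells seeded at 3 × 10^3 cells/well in DMEM with 10% FBS and grown 24 h, then exposed to compound for 48 h. MTT (5 mg/mL in PBS) added for 3 h, supernatant removed, formazan dissolved in DMSO with 10 min shaking, and OD read at 490 nm. Methotrexate served as positive control. Values given as IC50.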

Consider `CCO[C@@]12CC(=O)/C(=C(/C)N)C(=O)[C@]1(C)c1c(O)c(C(C)=O)c(O)c(C)c1O2`, for which the MIC50 with Trichophyton rubrum was more than 200 µM.

As to `CCO[C@@]12CC(=O)/C(=C(/C)N)C(=O)[C@]1(C)c1c(O)c(C)c(O)c(C(C)=O)c1O2`, the MIC50 against Trichophyton rubrum was more than 200 µM. For the same compound, the pIC50 in experiment [1] was 4.30.

`CCO[C@@]12CC(O)=C(C(C)=O)C(=O)[C@]1(C)c1c(O)c(C)c(O)c(C(C)=O)c1O2`: the MIC50 in the experiment on Trichophyton rubrum amounted to 41 µM (≈ 16 µg/mL).

In turn, `COC(=O)CCCN/C(C)=C1\C(=O)C=C2Oc3c(C(C)=O)c(O)c(C)c(O)c3[C@@]2(C)C1=O` showed an MIC50 in the experiment with Trichophyton rubrum of more than 200 µM.

Consider `CCOC(=O)CCCN/C(C)=C1\C(=O)C[C@@]2(OCC)Oc3c(C(C)=O)c(O)c(C)c(O)c3[C@@]2(C)C1=O`, for which the MIC50 in the experiment on Trichophyton rubrum is more than 200 µM.

Regarding `CCO[C@@]12CC(O)=C(C(C)=O)C(=O)[C@]1(C)c1c(O)c(C(C)=O)c(O)c(C)c1O2`, in the experiment on Trichophyton rubrum, the MIC50 is 41 µM (≈ 16 µg/mL). In experiment [1], the pIC50 is 4.27.

`CCOC(=O)CCCN/C(C)=C1\C(=O)C=C2Oc3c(C(C)=O)c(O)c(C)c(O)c3[C@@]2(C)C1=O`: the MIC50 in the experiment on Trichophyton rubrum is more than 200 µM.

`CC(=O)C1=C(O)C=C2Oc3c(C(C)=O)c(O)c(C)c(O)c3[C@@]2(C)C1=O` [(+)-USNIC ACID] registered an MIC50 against Trichophyton rubrum of more than 200 µM.

As to `CN(Cc1cnc2nc(N)nc(N)c2n1)c1ccc(C(=O)N[C@@H](CCC(=O)O)C(=O)O)cc1` [METHOTREXATE], the pIC50 in experiment [1] is 4.80.

As usually defined, the MIC50 is the lowest concentration that inhibits either 50% of growth or 50% of the strains tested, depending on the study. In general, pIC50 refers to the IC50 on a negative log10 scale, so that one unit is a factor of ten.

The values are drawn from ChEMBL document CHEMBL3856188, “Usnic Acid Derivatives with Cytotoxic and Antifungal Activities from the Lichen Usnea longissima” (J Nat Prod, 2016).
